From ChEMBL document CHEMBL4330095, “Development of an anti-hepatitis B virus (HBV) agent through the structure-activity relationship of the interferon-like small compound CDM-3008” (Bioorg Med Chem, 2019)
≈ marks a conversion by molar mass, not a printed value. Calls of active or inactive are those of the source. The calls are words filed in the database; no cut-off is given here.

Assays:
[1] = Cytotoxicity against human […] cells harboring R6FLR-N replicons after 3 days by XTT assay; assay type: cell-based; set-up: concentration or dose not given beside the values; settings: 72 h
Procedure, shortened: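 Replicon cells seeded at 3 × 10⁴ cells/well and exposed to compound for 3 days; viability by XTT. Values given as percent at 30 μM against DMSO control, mean of n = 2.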

Hepatitis C virus = test: Antiviral activity against HCV infected in human R6FLR-N replicon cells assessed as reduction in viral replication at 30 uM after 3 days by luciferase reporter gene assay; assay type: functional, Hepacivirus hominis; set-up: scale not given: the % may be the effect or the level left
Procedure, shortened: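 R6FLR-N replicon cells, 3 × 10⁴ cells/well, grown in DMEM with 10% FBS and 500 μg/ml G418; compound added after 1 day, then 3 days of incubation. Luciferase read by Steady-Glo; percent inhibition at 30 μM expressed against DMSO control, mean of n = 2.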

[2] = Solubility of the compound by HPLC-UV analysis; assay type: physicochemical
Procedure, shortened: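 Dissolved compound solution injected into HPLC and peak area read by UV at 254 nm; concentration derived from a previously determined calibration curve.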

HBV genotype C [3] = test: (§1) Antiviral activity against HBV genotype C infected in primary human hepatocytes PXB cells assessed as inhibition of viral DNA level after 14 days by qPCR analysis; assay type: functional, cell-based
Procedure, shortened: (§2)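 PXB cells (primary human hepatocytes from humanized-liver chimeric mice) in dHCGM, 37 °C, 5% CO2; infected with HBV C_AT at 3 genome equivalents/cell while treated with 0.01–10 μM compound; after 1 day, compound-containing medium exchanged every 3 or 4 days for 14 days. Cellular DNA purified and quantified, HBV DNA by qPCR; mean ± SE, n = 3.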

Hepatocyte = test: Cytotoxicity against human primary hepatocytes PXB cells assessed as decrease in cell viability by RealTime-Glo MT assay; assay type: cell-based
Procedure, shortened: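 Viability read by RealTime-Glo MT in HBV C_AT-infected PXB cells (3 genome equivalents/cell) given 0.01–10 μM compound from infection onward, with compound-containing medium exchanged every 3 or 4 days over 14 days; mean ± SE, n = 3.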

[4] = Half life in mouse liver microsomes at 29 umol/L preincubated for 5 mins followed by NADPH addition measured after 120 mins by HPLC analysis; assay type: ADME, Microsome
Procedure, shortened: (§3)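 Compound (29 μmol/L, as added) combined with mouse or human liver microsomes (20 mg/mL stock), preincubated 5 min at 37 °C, then NADPH regenerating system added and incubated 0, 30, 60 or 120 min at 37 °C. Aliquots quenched in ice-cold MeOH, internal standard added, centrifuged; remaining compound quantified by HPLC against a calibration curve.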

[5] = Half life in human liver microsomes at 29 umol/L preincubated for 5 mins followed by NADPH addition measured after 120 mins by HPLC analysis; assay type: ADME, Microsome; procedure, shortened: as §3
[6] = as §1; assay type: functional, cell-based; settings: Hepatitis B virus, 336 h; procedure, shortened: as §2
Homo sapiens = species: Homo sapiens; test: Induction of IFN-stimulated gene expression response in human JHH7 cells assessed as upregulation of OAS1 mRNA expression at 3 to 30 uM after 3 days by qPCR analysis; assay type: functional, cell-based
Procedure, shortened: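 JHH-7 hepatoma cells in DMEM with 10% FBS, 37 °C, 5% CO2, exposed to 3 and 30 μM compound for 3 days. Total RNA purified and its concentration measured by UV spectrophotometry before OAS-1 mRNA measurement; mean ± SE, n = 3.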

HBV genotype C [7] = test: Antiviral activity against HBV genotype C infected in primary human hepatocytes PXB cells assessed as inhibition of viral DNA level at 0.32 to 32 uM incubated for 7 days by qPCR analysis; assay type: functional, cell-based
Procedure, shortened: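 PXB cells in dHCGM infected with HBV C_AT, 3 genome equivalents/cell; medium exchanged every 3 or 4 days. After 28 days of infection, cells treated with the indicated concentrations for 7 days, pegylated IFNα2a run alongside. Cellular DNA purified and quantified, then HBV DNA measured by qPCR; mean ± SE, n = 3.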

| Compound | solubility [2] [µg/mL] | half-life at 29 µM [4] [min] | half-life at 29 µM [5] [min] | Activity [1] [%] | Activity (Hepatitis C virus) | Activity (HBV genotype C [3]) | Activity (Hepatocyte) | IC50 [6] [µM] | Activity (Homo sapiens) | Activity (HBV genotype C [7]) |
| --- | --- | --- | --- | --- | --- | --- | --- | --- | --- | --- |
| CCCc1nnc(-c2cn3c(ccc4c(C(F)(F)F)cc(C(F)(F)F)nc43)n2)o1 |  |  |  | 8.5 | 15.3% |  |  |  |  |  |
| O=C(c1cn2c(ccc3c(C(F)(F)F)cc(C(F)(F)F)nc32)n1)N1CCNCC1 |  |  |  |  |  | Active |  |  |  |  |
| OCc1nnc(-c2cn3c(ccc4c(C(F)(F)F)cc(C(F)(F)F)nc43)n2)o1 |  |  |  | -7.4 | 12% |  |  |  |  |  |
| COCc1nnc(-c2cn3c(ccc4c(C(F)(F)F)cc(C(F)(F)F)nc43)n2)o1 |  |  |  | -2.5 | 4.8% |  |  |  |  |  |
| O=C(Nc1cccnc1)c1cn2c(ccc3c(C(F)(F)F)cc(C(F)(F)F)nc32)n1 | < 100 |  |  | 6.9 | 63.6% |  |  |  |  |  |
| Cc1nnc(-c2cn3c(ccc4c(C(F)(F)F)cc(C(F)(F)F)nc43)n2)o1 |  |  |  | 4.3 | 89.8% |  |  |  |  |  |

Continued, in another order:

| solubility [2] [µg/mL] | half-life at 29 µM [4] [min] | half-life at 29 µM [5] [min] | Compound | Activity [1] [%] | Activity (Hepatitis C virus) | Activity (HBV genotype C [3]) | Activity (Hepatocyte) | IC50 [6] [µM] | Activity (Homo sapiens) | Activity (HBV genotype C [7]) |
| --- | --- | --- | --- | --- | --- | --- | --- | --- | --- | --- |
| < 100 |  |  | O=C(Nc1ccccn1)c1cn2c(ccc3c(C(F)(F)F)cc(C(F)(F)F)nc32)n1 | 1.6 | 2.6% |  |  |  |  |  |
| > 30000 | > 120 | > 120 | Cl.O=C(NC1CCNCC1)c1cn2c(ccc3c(C(F)(F)F)cc(C(F)(F)F)nc32)n1 | 58.6 | 90.7% |  | Non-Toxic | 8.4 | inactive |  |
| > 30000 |  |  | Cl.NCCOc1cc(C(F)(F)F)c2ccc3nc(C(=O)Nc4ccncc4)cn3c2n1 | 51.8 | 78.2% | inactive |  |  |  |  |
| 920 (≈ 2470 µM) | 58.2 | 34.1 | FC(F)(F)c1cc(C(F)(F)F)c2ccc3nc(-c4nnco4)cn3c2n1 | 3.1 | 90.1 - 92.1% |  |  |  | Active | Active |
| 19800 |  |  | Cl.NCCOc1cc(C(F)(F)F)c2ccc3nc(-c4nnco4)cn3c2n1 | 5.7 | 28.1% |  | Non-Toxic | 10 | Active |  |
| < 100 |  |  | O=C(Nc1ccncc1)c1cn2c(ccc3c(C(F)(F)F)cc(C(F)(F)F)nc32)n1 | 4.2 | 40.1% |  |  |  |  |  |
